Here are results for 10 compounds from ChEMBL document CHEMBL1141491, “Design, synthesis, and evaluation of novel ethambutol analogues” (2008).

By MIC90 is commonly meant the lowest concentration that inhibits either 90% of growth or 90% of the strains tested, depending on the study. A lower MIC90 goes with higher susceptibility.

SMILES strings stand for the structures. ≈ marks a conversion by molar mass, not a printed value.

For this test, the system named is Mycobacterium tuberculosis. The test is described as follows: Antituberculosis activity against Mycobacterium tuberculosis H37Rv by microbroth dilution method. It counts as functional. Put shortly: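 M. tuberculosis H37Rv grown in Middlebrook 7H9 with 10% ADC to OD600 0.4–0.6, then diluted in 7H9 to OD600 0.01. This inoculum was added to 2-fold serial dilutions of compound and incubated 37 °C for 7 days. MIC90 was read visually as the concentration inhibiting 90% of growth.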
In general terms: In broth dilution the organism is exposed to a series of concentrations in liquid medium.
`CC[C@@H](CO)NCCNC(CO)CO.Cl.Cl` displayed an MIC90 of 3.12 µg/mL.
In the case of `C=CC[C@@](C)(CO)NCCN[C@@H](CC)CO.Cl.Cl`, the MIC90 came out at 6.25 µg/mL.
Compound `CC[C@@H](CO)NCCNC(C)(C)CO.Cl.Cl` yielded an MIC90 of 1.6 µg/mL.
As for `Br.Br.CC[C@@H](CO)NCCN[C@@H](CC)CO` [ETHAMBUTOL HYDROBROMIDE], the figure is 0.8 µg/mL; as for `Cl.Cl.OCC1(NCCNC2(CO)CCCC2)CCCC1`, 3.12 µg/mL.
For `CC[C@@H](CO)NCCNC1(CO)CCCC1.Cl.Cl`, the MIC90 came out at 1.6 µg/mL.
`CC[C@@H](CO)NCCN[C@@](C)(CC)CO` yielded an MIC90 of 3.12 µg/mL (≈ 14.3 µM).
With `CC[C@@H](CO)NCCN[C@H](CO)c1ccccc1.Cl.Cl`, the MIC90 was determined as 50 µg/mL.
In turn, `C=CC[C@@H](CO)NCCN[C@@H](CC)CO.Cl.Cl` yielded an MIC90 of 25 µg/mL.
`CC(C)(CO)NCCNC(C)(C)CO.Cl.Cl` yielded an MIC90 of 6.25 µg/mL.
